Shown are actives, neighbours in structure and some others; about 3.3% of the full set was active somewhere.
DENV2 CPE rescue: inhibitors of DENV2 cytopathic effect | DENV2-infected cells, cytopathic effect rescue, plate reader | CPE inhibition, % at 9.99 µM | 350,000 tested, 1.7% active; in the data active = CPE inhibition above about 20%, passing the limit was not always enough; inconclusive = no clear call, values can overlap the other calls; tested in BHK-21 cells;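 note: 0% = median of neutral control wells and 100% = median of positive control wells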
C2C12 statin: suppressors of simvastatin-induced myotoxicity in C2C12 myotubes; ATP luminescence, 48 h; scaled: DMSO 0, geranylgeraniol control 100; rescue of ATP level, % at 7.49 µM; 330,000 tested, 0.78% active; AID 602340;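 active = mean ATP rescue above about 67%, or every replicate alone reaching that limit, limit read from the data, passing the limit was not always enough; inconclusive = no clear call, values can overlap the other calls; inactive = mean under the limit and some replicate under it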;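 note: myotubes were challenged with 10 µM simvastatin during compound exposure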
PglD inh: PglD (C. jejuni) enzyme inhibition; purified PglD enzyme, DTNB colorimetric CoA detection; inhibition, % at 12.5 µM; 360,000 tested, 0.098% active; AID 602405; in the data active = inhibition above about 16%, passing the limit was not always enough; inconclusive = no clear call, values can overlap the other calls
Xi reactivation: X-chromosome reactivation activator | XiGFP mouse fibroblasts, % GFP-positive cells imaging, 3 d; cells co-treated with 5-aza-dC sensitizer; scaled so ellipticine positive control = 100% | activation, % at 7.58 µM | 360,000 tested, 0.055% active | AID 743238;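 active = mean normalized replicate activation at least 10% and every replicate at or above 10%; inconclusive = only one of the two criteria met; inactive = mean below 10% and not all replicates reach 10%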;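 note: 0% = median of on-plate neutral control wells and 100% = ellipticine 6 µM median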
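System: 68-5-11 XiGFP fibroblast line; Timing: 3 days compound exposure; Compound dosing: one concentration, pinned; Benchmarks: positive control ellipticine, 6 µM final; Buffer or medium: DMEM containing 5-aza-dC.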
FGF22 binding: binders of recombinant human FGF22 by thermal shift. Q9HCT0. SYPRO orange fluorescence; percent of sucrose octasulfate shift, DMSO zero. activity (Tm shift, normalised), % at 9.99 µM. 340,000 tested, 1.5% active. AID 651658;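 active = mean Tm shift, scaled 0 neutral to 100 positive control, at about 1.3% or above, every replicate too, limit read from the data; inconclusive = no clear call, values can overlap the other calls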
Target sequence (Q9HCT0 whole entry, looked up): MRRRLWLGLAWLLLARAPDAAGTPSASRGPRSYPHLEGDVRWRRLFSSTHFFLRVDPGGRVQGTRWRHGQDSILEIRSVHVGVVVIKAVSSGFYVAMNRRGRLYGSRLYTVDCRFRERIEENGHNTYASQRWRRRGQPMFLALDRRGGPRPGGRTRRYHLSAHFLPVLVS
E-sel inducer: induces E-selectin expression in human endothelial cells; P16581; HUVEC E-selectin immunofluorescence imaging; normalized: neutral wells 0, TNF-alpha wells 100; activation, % at 7.58 µM; 260,000 tested, 0.37% active; AID 686992;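 active = mean E-selectin-positive cell signal at least 10% of the positive control, reached in at least 60% of replicates, without over 20% cell loss; inconclusive = no rule given, readout overlaps actives, possibly toxicity-flagged; inactive = the rest, including those meeting only one limit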
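Test system: HUVEC; input: 3,000 HUVEC/well; measured by: immunofluorescence imaging; read-out: % PE-positive cells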
The depositor's hits bear a star; ? = inconclusive; nt = no result shown.

SMILES	DENV2 CPE rescue	C2C12 statin	PglD inh	Xi reactivation	FGF22 binding	E-sel inducer
CO[C@H]1CN(C)C(=O)c2ccc(NC(=O)Nc3cccc(F)c3)cc2OC[C@@H](C)N(C(C)=O)C[C@H]1C	?	-5.8	2.5	0.3	0.0	0.0
Cc1noc(C)c1NC(=O)N(C)C[C@H]1OCCCC[C@H](C)Oc2ccc(NC(=O)CCC(F)(F)F)cc2C(=O)N([C@H](C)CO)C[C@@H]1C	-5.2	nt	-1.9	0.2	0.8	-0.2
Cc1noc(C)c1NC(=O)N1C[C@@H](O)COC[C@@H]2O[C@H](CC(=O)N[C@H]3CCN(Cc4ccccc4)C3)CC[C@H]21	nt	nt	nt	0.6	nt	nt
CCc1ccccc1NC(=O)CN1CCN(C(=O)CN2C(=O)NC3(CCCCC3C)C2=O)CC1 (stereo not given)	-3.7	4.0	-0.4	0.3	0.0	nt
CC(C)c1cccc(C(C)C)c1NC(=O)COC(=O)[C@H](C)NC(N)=O	-6.1	nt	nt	0.2	-0.4	0.2
COc1ccc(NC(=O)N(C)C[C@H]2Oc3ccc(NC(=O)Nc4ccccc4)cc3C(=O)N([C@@H](C)CO)C[C@@H]2C)cc1	2.3	-4.1	-4.2	-1.0	0.1	-0.2
CCC(CO)Oc1cc(NCc2cccc(F)c2)c2ncn(C(C)C)c2c1 (stereo not given)	117.6*	7.8	-1.9	0.0	-0.7	0.0
O=C(O)c1ccc(Cn2cnc3sc4c(c3c2=O)CCCC4)cc1	15.3	-2.8	4.4	0.0	43.2*	0.1
COCCNc1nc(N)c([N+](=O)[O-])c(NC2CCCCC2)n1	0.4	31.0	4.5	0.2	-0.4	nt
CCNC(=O)Nc1ccc2c(c1)C(=O)N(C)[C@@H]1CC[C@H](CC(=O)NCc3ccc(F)cc3)O[C@H]1CO2	54.8*	0.0	18.7	0.2	-0.1	-0.1
O=C(Nc1cccnc1)c1ccc(-c2cc(Cl)ccc2Cl)o1	5.3	-22.5	nt	0.0	43.3*	-0.2
CNC[C@H]1Oc2cc(C#Cc3ccccn3)ccc2S(=O)(=O)N([C@@H](C)CO)C[C@@H]1C	1.8	7.4	4.0	0.2	-0.3	-0.1
O=C1CN(S(=O)(=O)Cc2ccccc2)C[C@H]2[C@@H](c3ccc(C#CC4CC4)cc3)[C@H](CO)N12	-2.8	nt	nt	0.3	nt	0.6
C[C@@H]1CCCCO[C@H](CN(C)C(=O)c2ccccc2)[C@@H](C)CN([C@@H](C)CO)C(=O)c2cc(NC(=O)Nc3ccccc3)ccc2O1	-7.4	nt	7.7	0.0	-0.8	nt
C[C@H]1CCCCO[C@H](CN(C)Cc2ccc(C(=O)O)cc2)[C@@H](C)CN([C@@H](C)CO)C(=O)c2cc(NS(=O)(=O)c3cccs3)ccc2O1	-3.9	nt	0.2	0.0	0.6	0.0
C[C@@H]1CN([C@H](C)CO)C(=O)c2cc(NC(=O)Nc3ccc(F)cc3)ccc2O[C@@H](C)CCCCO[C@@H]1CN(C)Cc1ccc2c(c1)OCO2	23.2*	-391.3	-3.3	-1.1	-0.7	0.3
CCS(=O)(=O)Nc1ccc2c(c1)C(=O)N(C)C[C@H](OC)[C@@H](C)CN(C(=O)COC)[C@@H](C)CO2	-6.3	-0.3	-5.5	0.4	nt	-0.1
Cc1nc2ccc(S(=O)(=O)NCC(=O)N3CCCC(C)C3)cc2s1 (stereo not given)	nt	105.6*	4.7	nt	nt	nt
C[C@@H]1CN([C@@H](C)CO)C(=O)Cc2cc(NC(=O)NC3CCCCC3)ccc2O[C@H]1CN(C)C	16.6	5.2	0.6	-1.2	-0.2	3.0
CO[C@H](CN(C)Cc1nccs1)[C@@H](C)CN([C@@H](C)CO)S(=O)(=O)c1ccc(C)cc1	6.8	3.1	-2.7	0.0	0.3	-0.2
O=C(/C=C/c1ccc(S(=O)(=O)N2CCOCC2)cc1)NC(=S)Nc1ccc(Cl)cc1Cl	-6.9	nt	nt	0.2	43.3*	nt
CCOC(=O)C1(CC2CC2)CCN(Cc2cn(C)c3ccccc23)CC1	1.2	nt	nt	0.0	44.0*	nt
O=C(COC(=O)c1cccnc1Cl)c1ccc(Cl)cc1Cl	nt	-0.3	-2.6	nt	nt	nt
CN(CC(=O)Nc1c(Cl)cccc1Cl)C(=O)c1ccc(NS(=O)(=O)c2ccc3[nH]c(=O)[nH]c3c2)cc1	40.4*	3.8	-2.6	-0.1	0.0	nt
CC(C)[C@H](NC(=O)C1CC1)C(=O)N1CCC[C@H]1C(=O)NCCc1ccccc1Cl	28.9*	nt	nt	0.2	0.0	-0.1
N#Cc1cccc(NS(=O)(=O)c2ccc(S(=O)(=O)N3CCOCC3)cc2)c1	-4.1	9.9	-0.4	-0.1	0.4	nt
C[C@@H]1CN([C@H](C)CO)S(=O)(=O)c2ccc(C3=CCCCC3)cc2O[C@@H]1CN(C)Cc1ccccc1F	1.7	-37.1	0.2	-0.1	-0.2	nt

High-throughput results: PubChem, Broad Institute
